Most compounds without a hit are left out; they make up all but 2.3% or so of the library.
XiGFP reactiv – X-chromosome reactivation activator; activation, % at 7.58 µM; 360,000 compounds, 0.055% hits; AID 743238; XiGFP mouse fibroblasts, % GFP-positive cells imaging, 3 d; cells co-treated with 5-aza-dC sensitizer; scaled so ellipticine positive control = 100%;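 active means mean normalized replicate activation at least 10% and every replicate at or above 10%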
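assay system = SV40-immortalized XiGFP fibroblast cells, line 68-5-11 | buffer or medium = DMEM plus 5-aza-dC sensitizer | doses = single-point pinned compound dosing | times = 3-day compound exposure, then 15 min fixation at room temperature | benchmarks = positive control ellipticine, 6 µM final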
EWS-Fli block – EWS/Fli transcriptional activity inhibition; 350,000 compounds, 0.67% hits; inhibition, % at 12.6 µM; AID 651661; A673 NR0B1-luciferase reporter, viability-normalised;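 active means mean inhibition of at least 50% after viability correction, with every replicate also passing that limit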;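 further: firefly luciferase signal divided by Alamar Blue viability fluorescence both relative to DMSO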
TWEAK-Fn14 inh – inhibitors of TWEAK-Fn14 interaction signaling | inhibition, % at 10 µM | 360,000 compounds, 2% hits | TWEAK-stimulated Fn14 reporter cells, luciferase luminescence, 8 h; in the data active means inhibition above about 50%
TROY signal inh – blocks TROY-dependent signaling in reporter cells | inhibition, % at 10 µM | Q293 LMP1-TROYcd NF-kB luciferase reporter, 4 h | AID 1347056 | 360,000 compounds, 0.98% hits;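 active means compounds whose plate-normalised and pattern-corrected inhibition of the luciferase reporter signal at the single screening dose is 50% or more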
FN deposition inh – fibronectin deposition inhibition; AH1F fibroblasts, Alexa488-fibronectin deposition fluorescence, overnight; inhibition, % at 12.6 µM; 350,000 compounds, 0.086% hits; AID 743247;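 active means mean inhibition across replicates of 30% or more, regardless of how many single replicates reach that level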
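Material: AH1F fibroblast monolayer depositing Alexa488-labelled fibronectin into matrix / Amount: 10000 AH1F cells per well / Signal: fluorescence 485/525 nm / Medium: DMEM, 2% serum / Compound: single dose, pinned / Incubation: 1 h cell adhesion before compound, then overnight fibronectin incubation / Reagent: Alexa488-FN, 24 nM final / Read-out: inhibition of fibronectin deposition signal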
LGR2 antag – blocks bursicon-induced cAMP signaling via Drosophila LGR2 | AID 720647 | 380,000 compounds, 0.35% hits | HEK293 LGR2, CRE-luciferase, bursicon-stimulated, 4 h | inhibition, % at 9.99 µM;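 active means drop in luminescence signal, shown as inhibition above about 50% in the replicate tests, limit read from the data, passing the limit was not always enough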;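 further: agonist challenge used bursicon conditioned medium at about half maximal strength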
Numbers stand for hits.

COc1ccc(C(=O)Cn2c(=N)n(C)c3ccccc32)cc1 was read as XiGFP reactiv inactive, EWS-Fli block inactive, TWEAK-Fn14 inh inactive, TROY signal inh inactive and FN deposition inh inactive.
Screening N#C[C@H]1[C@@H](c2ccc(C#Cc3ccccc3F)cc2)[C@@H](CO)N1C(=O)C1CCCCC1 returned XiGFP reactiv inactive, EWS-Fli block inactive, FN deposition inh inactive and LGR2 antag inactive.
C/C=C/c1cnc2c(c1)C(=O)N([C@@H](C)CO)C[C@H](C)[C@@H](CN(C)Cc1ccccc1)O2 was read as XiGFP reactiv inactive, EWS-Fli block inactive, FN deposition inh inactive and LGR2 antag inactive.
COc1cc(NC(=O)c2cccs2)c(C(=O)OCC(=O)c2cc(C)n(-c3ccc(F)cc3)c2C)cc1OC was read as XiGFP reactiv inactive, EWS-Fli block inactive, TWEAK-Fn14 inh 90.1, TROY signal inh 83.2, FN deposition inh inactive and LGR2 antag inactive.
For COCC(=O)N1CC(=O)N2[C@@H](CO)[C@@H](c3ccc(C#Cc4cccc(OC)c4)cc3)[C@@H]2C1 the results were XiGFP reactiv inactive, EWS-Fli block inactive and LGR2 antag inactive.
For O=C1[C@@H](Cc2ccc(C(F)(F)F)cc2)CCn2cc(nn2)COC[C@@H]2CCCCN12 the results were XiGFP reactiv inactive and FN deposition inh inactive.
CCOC(=O)c1cnc2ccc(C(=O)OC)cc2c1Nc1ccc(C(=O)O)cc1 was read as XiGFP reactiv inactive, EWS-Fli block inactive, TWEAK-Fn14 inh inactive, TROY signal inh inactive, FN deposition inh inactive and LGR2 antag inactive.
Cc1ccc(C)c(NC(=O)c2cccc(Oc3ccc([N+](=O)[O-])cc3Cl)c2)c1 was read as XiGFP reactiv inactive, EWS-Fli block inactive, TWEAK-Fn14 inh inactive, TROY signal inh inactive, FN deposition inh inactive and LGR2 antag inactive.
For CC1(C)CC[C@]2(C(=O)O)CC[C@]3(C)C(=CCC4[C@]56CC[C@@](O)(OC5)C(C)(C)C6CC[C@]43C)C2C1 (stereo partly specified) the results were EWS-Fli block inactive, TWEAK-Fn14 inh inactive and TROY signal inh 65.
Screening Cc1ccc(S(=O)(=O)Nc2ccc3c(c2)CC(=O)N([C@@H](C)CO)C[C@@H](C)[C@H](CN(C)C)O3)cc1 returned XiGFP reactiv inactive, EWS-Fli block inactive and LGR2 antag inactive.
O=c1c2ccccc2cnn1-c1ccc(Br)cc1 was read as TWEAK-Fn14 inh inactive and TROY signal inh inactive.
For CCc1ccc(OCc2ccc(C(=O)O)o2)cc1 the results were XiGFP reactiv inactive, EWS-Fli block inactive, TWEAK-Fn14 inh 53.9, TROY signal inh inactive, FN deposition inh inactive and LGR2 antag inactive.
Screening O=C(Cc1cccs1)N1CCN=C1SCc1cccc(F)c1 returned XiGFP reactiv inactive, EWS-Fli block inactive, TWEAK-Fn14 inh 81, TROY signal inh inactive, FN deposition inh inactive and LGR2 antag inactive.
CO[C@H]1CN(C)C(=O)c2ccc(NC(=O)Nc3ccccc3)cc2OC[C@H](C)N(C(=O)Nc2c(C)noc2C)C[C@H]1C was read as XiGFP reactiv inactive, EWS-Fli block inactive, FN deposition inh inactive and LGR2 antag inactive.
For Cn1c(=NC(=O)c2ccco2)sc2ccccc21 the results were XiGFP reactiv inactive, EWS-Fli block inactive, TWEAK-Fn14 inh inactive, TROY signal inh inactive, FN deposition inh inactive and LGR2 antag inactive.
Screening COc1ccc(S(=O)(=O)N2CCCC2CNC(=O)C(=O)Nc2ccc(C)cc2)cc1 (stereo unspecified) returned XiGFP reactiv inactive, EWS-Fli block inactive, TWEAK-Fn14 inh inactive, TROY signal inh inactive, FN deposition inh inactive and LGR2 antag inactive.
Screening CC(NC(=O)COC(=O)c1cccs1)c1ccccc1 (stereo unspecified) returned XiGFP reactiv inactive, EWS-Fli block inactive, TWEAK-Fn14 inh inactive, TROY signal inh inactive, FN deposition inh inactive and LGR2 antag inactive.
COc1cccc(-c2cnc(C(O)c3cccc(F)c3)[nH]2)c1 (stereo unspecified) was read as XiGFP reactiv inactive, EWS-Fli block inactive, TWEAK-Fn14 inh inactive, TROY signal inh 52, FN deposition inh inactive and LGR2 antag inactive.
`COc1ccc(N=Nc2cc(OC)c(N)cc2OC)cc1` gave XiGFP reactiv inactive, EWS-Fli block inactive, TWEAK-Fn14 inh inactive, TROY signal inh inactive, FN deposition inh inactive and LGR2 antag inactive.
For C[C@@H]1CN([C@@H](C)CO)C(=O)Cc2cc(NC(=O)c3ccncc3)ccc2O[C@@H]1CN(C)S(C)(=O)=O the results were XiGFP reactiv inactive, EWS-Fli block inactive and LGR2 antag inactive.
For N#Cc1nc(NCC(F)F)nc(Nc2cc(F)cc(F)c2)n1 the results were XiGFP reactiv inactive, EWS-Fli block inactive, TWEAK-Fn14 inh 92, TROY signal inh inactive, FN deposition inh inactive and LGR2 antag inactive.
CC(C)NC(=O)N(C)C[C@@H]1Oc2ccc(NC(=O)CCN3CCOCC3)cc2C(=O)N([C@@H](C)CO)C[C@H]1C was read as XiGFP reactiv inactive, EWS-Fli block inactive and LGR2 antag inactive.
Screening NCCN1C(=O)S/C(=C\c2ccc3c(c2)OCO3)C1=O returned XiGFP reactiv inactive, EWS-Fli block inactive, TWEAK-Fn14 inh 66, TROY signal inh 57, FN deposition inh inactive and LGR2 antag inactive.
For Cc1csc(-c2cc(C(=O)NCc3cc(C(F)(F)F)cc(C(F)(F)F)c3)n[nH]2)c1 the results were XiGFP reactiv inactive, EWS-Fli block inactive, TWEAK-Fn14 inh inactive, TROY signal inh 52, FN deposition inh inactive and LGR2 antag inactive.
Fc1ccc2nc(Nc3nc4cc5c(cc4s3)OCCO5)sc2c1 was read as XiGFP reactiv inactive, TWEAK-Fn14 inh inactive, TROY signal inh 62, FN deposition inh inactive and LGR2 antag inactive.
Cc1sc2ncnc(N3CCC(C(=O)NNC(=O)COc4ccc(Br)cc4)CC3)c2c1C was read as XiGFP reactiv inactive, EWS-Fli block inactive, TWEAK-Fn14 inh 88, TROY signal inh 74, FN deposition inh inactive and LGR2 antag inactive.
C[C@@H]1CCCCO[C@H](CN(C)CC2CCCCC2)[C@H](C)CN([C@@H](C)CO)C(=O)c2cc(NS(=O)(=O)c3ccc(Cl)cc3)ccc2O1 was read as XiGFP reactiv inactive, EWS-Fli block 64.9 and LGR2 antag inactive.
`CC(NC(=O)COC(=O)/C(=C/c1cccs1)c1cccs1)c1ccccc1` (stereo unspecified) gave XiGFP reactiv inactive, EWS-Fli block inactive, TWEAK-Fn14 inh 50, TROY signal inh inactive and LGR2 antag inactive.
Screening Cc1cc2oc(=O)cc(-c3cc4ccccc4o3)c2cc1O returned XiGFP reactiv inactive, EWS-Fli block inactive, TWEAK-Fn14 inh inactive, TROY signal inh inactive, FN deposition inh inactive and LGR2 antag inactive.
`CC(C)NC(=O)N(C)C[C@@H]1OCCCC[C@H](C)Oc2ccc(NS(=O)(=O)c3ccc(Cl)cc3)cc2C(=O)N([C@@H](C)CO)C[C@H]1C` gave XiGFP reactiv inactive, EWS-Fli block inactive, FN deposition inh inactive and LGR2 antag inactive.
`Cc1cccc(C(=O)Nc2ncc(CN3CCOCC3)s2)c1` gave EWS-Fli block inactive, TWEAK-Fn14 inh 66, TROY signal inh inactive and LGR2 antag inactive.
For O=C(CNC(=O)c1ccccc1F)NCCN1C(=O)S/C(=C\c2ccc3c(c2)OCO3)C1=O the results were XiGFP reactiv inactive, EWS-Fli block inactive, TWEAK-Fn14 inh inactive, TROY signal inh inactive, FN deposition inh inactive and LGR2 antag inactive.

Compound activity (PubChem)
